In ChEMBL document CHEMBL1142104, “Anti-HCV bioactivity of pseudoguaianolides from Parthenium hispitum” (J Nat Prod, 2007) one finds inhibition and Activity data, which are given here for 7 compounds.

The test system of one series is Hepatitis C virus. Briefly: Antiviral activity against HCV in Huh7 cells at 2 uM by subgenomic replicon assay. Type of series: functional, Hepacivirus hominis. The settings on record: Huh-7. In a few lines: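 Huh-7 replicon cells (luciferase reporter), grown to 85% confluency with >95% viability, seeded at 11 000 cells/well; compound added and incubated 48 h at 37 °C. Plates cooled 30 min to room temperature, luciferase reagent added, luminescence read after 3 min. Inhibition calculated with no-cell wells as low signal and compound-free cells as high signal; duplicate testing.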

Series [1] can be described thus: Cytotoxicity against Huh7 replicon cells. It counts as cell-based. The settings on record: human, huh-7. For orientation: Replicon systems follow genome replication, usually without infectious particles.

Broadly, the inhibition is the drop in the measured response relative to a control, in per cent. Read a low inhibition as a weak effect.

In the series with Hepatitis C virus, `C=C1C(=O)O[C@@H]2[C@H]1CC[C@H](COC(=O)CCC)[C@]1(O)CCC(=O)[C@@]21C` [HISPITOLIDE B] had an inhibition at 2 µM of 90%. The Activity result in series [1] was “Not Active”.
Taken in the same sequence, the figures for `C=C1C(=O)O[C@@H]2[C@H]1CCC(COC(=O)C(C)CC)[C@]1(O)CCC(=O)[C@@]21C` (some centres undefined) were 25% and “Not Active”.
For `C=C1C(=O)O[C@@H]2[C@H]1CC[C@H](COC(=O)C=C(C)C)[C@]1(O)CCC(=O)[C@@]21C` [HISPITOLIDE D], in that order: 98% and “Not Active”.
Taken in the same sequence, the figures for `C=C1C(=O)O[C@@H]2[C@H]1CC[C@H](COC(=O)/C(C)=C\C)[C@]1(O)CCC(=O)[C@@]21C` [HISPITOLIDE E] were 65% and “Not Active”.
Regarding `C=C1C(=O)O[C@@H]2[C@H]1CC[C@H](COC(=O)CC)[C@]1(O)CCC(=O)[C@@]21C` [HISPITOLIDE A], 2 µM produced 55% inhibition in the series on Hepatitis C virus. Also, the Activity entry in series [1] was “Not Active”.
For `C=C1C(=O)O[C@@H]2[C@H]1CCC(COC(=O)CC(C)C)[C@]1(O)CCC(=O)[C@@]21C` (some centres undefined), in that order: 63% and “Not Active”.
For `C=C1C(=O)O[C@@H]2[C@H]1CC[C@H](COC(=O)/C(C)=C/C)[C@]1(O)CCC(=O)[C@@]21C` [HISPITOLIDE C], in that order: 98% and “Not Active”.
